This is a sample that favours compounds with a hit; in the whole collection about 1.7% have one here.
eIF4H FP inh – inhibitors of RNA binding by human eIF4H; Q15056; eIF4H fluorescence polarization binding assay; inhibition, % at 35 µM; 290,000 compounds, 0.94% hits;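 further: calls also rest on retests at 20 µM and on dose response follow-up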
MT1-MMP act inh – inhibitors of human MT1-MMP activation | P50281 | HT1080 RFP-PRO-GFP cells, GFP/RFP ratio fluorescence, overnight; percent of plate control window, DMSO zero | GFP/RFP ratio change, % at 20 µM | 360,000 compounds, 0.061% hits;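 active means GFP/RFP ratio change of at least 30% with cell ATP level not reduced by more than half and red fluorescence within 50% of control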
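Material – HT1080 RFP-PRO-GFP cells · Control set – DMSO wells and RFP-L50D-GFP cells · Incubation – overnight cell settling, then overnight compound exposure, 37 °C, 5% CO2 · Compound dosing – single-point 20 µM compound, 1% DMSO · Read-out – GFP/RFP fluorescence ratio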
MLLE-PAM2 inh – blocks PAM2 peptide binding to the PABP1 MLLE domain. inhibition, % at 20 µM. GST-MLLE / FITC-PAM2 fluorescence polarization. 360,000 compounds, 0.36% hits; in the data active means inhibition above about 35%, passing the limit was not always enough;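 further: plate controls were DMSO wells with GST-MLLE for no effect and wells lacking GST-MLLE protein for full effect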
SKN-1 inh – C. elegans SKN-1 inhibition. C. elegans VP596 Pgst-4::GFP/RFP ratio, acrylamide-induced, 24 h. inhibition, % at 21.8 µM. 360,000 compounds, 0.49% hits. AID 624304;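 active means interference check ratio from 0.5 to 1.5 plus GFP to RFP signal ratio inhibition reaching or exceeding a fixed threshold, cut at about 30% in these data, passing the limit was not always enough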
PABP FP inh – PABP-poly(A) binding inhibition; P11940; PABP-poly(A) RNA binding, fluorescence polarization; inhibition, % at 35 µM; 290,000 compounds, 1% hits;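 further: calls also rest on retests at 20 µM and on dose response follow-up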
Starred values were filed as active, the others as inactive; ? = inconclusive; · = not tested or not shown; + = active, no number. Unless noted, how the calls were made is not given here.

SMILES	eIF4H FP inh	MT1-MMP act inh	MLLE-PAM2 inh	SKN-1 inh	PABP FP inh
CCN(CC(=O)Nc1c(F)cccc1F)C(=O)C1CC(=O)N(c2ccccc2OC)C1 (stereo not given)	10	-2	-3	-11	62*
CC1=NN(c2ccccc2)C(=O)/C1=C\C=C1\N(C)c2ccccc2C1(C)C	?	5	-118	38*	6
N#CCOc1nc(N2CCOCC2)nc(N2CCOCC2)n1	1	13	-4	15	3
CC(=O)c1ccc(N2CCN(C(=O)c3cc(-c4ccncc4)nc4ccc(Cl)cc34)CC2)cc1	2	2	-10	-1	-5
CCOC(=O)c1nnn(-c2nonc2N)c1COc1ccccc1	31	-3	-11	-6	112*
O=c1c2cc(-c3ccccc3)sc2ncn1/N=C/c1ccco1	-5	-2	-1	44*	-4
O=C(Nc1ccc(-c2nc3ncccc3o2)cc1)c1ccc(Br)o1	-10	-16	-30	38*	2
COc1ccc(NC(=O)c2cccc(OC(F)F)c2)cc1Cl	2	4	1	9	14
Cc1ccc(NC(=O)C(C)N2CCCc3ccccc32)cc1S(=O)(=O)N1CCOCC1 (stereo not given)	·	-1	-9	-2	·
COC(=O)c1ccccc1CSc1nsc(/C=C/N(C)C)c1C#N	60	-27	-75	-1	+
O=C(NNC(=O)c1cc2cc(Br)ccc2oc1=O)c1ccc(O)cc1O	85*	3	0	2	4.2*
Oc1c(Br)cc(Br)cc1C=Nc1ccc2[nH]ncc2c1	37	-1	-76	-3	20
COC(=O)/C=C1\S/C(=N/N=C/c2ccco2)NC1=O	61*	-1	-6	9	83*
COc1ccc(NC(=O)COC(=O)c2c3c(nc4ccccc24)CCCC3)cc1	2	3	6	13	-5
Fc1ccc(-c2nnc(-c3ccc(Cl)cc3)o2)cc1	1	26	-2	26	-1
FC(F)(F)c1cccc(OCC2CNC(=S)O2)c1 (stereo not given)	7	-2	-139	4	11
Nc1cc(=O)[nH]c(SCc2ccc(Cl)cc2Cl)n1	4	-2	-13	5	4
Cc1ccc2[nH]c(=O)c(CN(CCc3ccccc3)Cc3nnnn3CC3CCCO3)cc2c1 (stereo not given)	1	2	14	8	-3
CC(=O)OCCCn1c(C)[n+](C)c2cc(Cl)c(Cl)cc21	-16	6	-137	-14	49
CN(c1ccccc1)S(=O)(=O)c1cccc(C(=O)NC2CCCCC2)c1	·	3	85*	-9	·
Cc1cccc2cc(CN(CCN3CCOCC3)C(=O)Nc3ccccc3F)c(=O)[nH]c12	81*	-1	9	8	+
COc1ccc(/C=N/OCc2ccc(Br)cc2)c(OC)c1	-12	4	2	-8	1
CC(=O)Nc1cccc(NC(=O)c2cc(-c3cccnc3)nc3ccc(Cl)cc23)c1	-4	-5	-15	17	-10
C/C(Cn1ncc(N2CCOCC2)c(Cl)c1=O)=N\O	5	-1	-2	10	17
CCOc1ccc2[nH]c(=O)c(C(c3nnnn3Cc3ccco3)N3CCN(C)CC3)cc2c1 (stereo not given)	39	-2	-14	8	29
SMILES	eIF4H FP inh	MT1-MMP act inh	MLLE-PAM2 inh	SKN-1 inh	PABP FP inh
Cc1ccc(C(=O)CSc2n[nH]c(-c3ccco3)n2)cc1C	27	1	2	3	9
COC(=O)[C@@]1(C)[C@H]2C(=O)N(C)C(=O)[C@H]2[C@H]2CN=C(SCc3ccc(C#N)cc3)N21	·	4	29	-10	·
COC(=O)C1=C(C)NC(=O)C1(NS(=O)(=O)c1ccc(C)cc1)C(F)(F)F (stereo not given)	59	2	11	3	8.5*
CCOCc1cc(C)[nH]c(=O)c1C#N	3	-1	2	-4	5
Cc1c(C#N)c(NC(=O)CCl)n(Cc2cccs2)c1C	74*	-6	6	11	+
NC(=O)N/N=C/c1cn(-c2ccccc2)nc1-c1ccccc1	2	2	-6	-4	-6
Cc1cccc(NC(=O)CN2C(=O)S/C(=C\c3ccc(-c4cccc(C(=O)O)c4C)o3)C2=O)c1	92*	·	·	·	-12
CCOc1ccccc1N1CC(C(=O)NC2CCCCCC2)CC1=O (stereo not given)	·	0	-3	-8	·
CCC(SCC(=O)OC)C(=O)Nc1nnc(C(C)C)s1 (stereo not given)	-3	3	39*	-5	3
CC(C)(C)c1ccc(/C=C2\Oc3cc(O)ccc3C2=O)cc1	-2	-1	-51	12	0
CCOC(=O)c1c(C)[nH]c(O)c1C=Nc1ccc(C(F)(F)F)cc1	-8	-53	-58	60*	11
Cc1cccc(CN2C(=O)N/C(=C/c3ccc(C)s3)C2=O)c1	69*	-10	-74	13	88*
CC1(C)CC(=O)C2=C(C1)NC(SCC(=O)Nc1ccccc1)=C(C#N)C2c1ccco1 (stereo not given)	-9	-10	9	0	13
C=CCNC(=S)NNC(=O)CC12CC3CC(CC(C3)C1)C2	4	3	-38	-6	-3
O=C(O)c1ccc(-n2cccc2/C=C2/NC(=O)N(c3cccc(Cl)c3)C2=O)cc1	92	-7	-1	1	-9
CC(NC(=O)CNC(=O)c1ccco1)c1ccccc1 (stereo not given)	2	-2	7	-24	-3
CCOc1ccc(NC(=O)COC(=O)Cn2cnc3ccccc32)cc1	·	-2	5	14	·
Cc1cc(C(=O)CSc2nnc(-c3ccc(OC(F)F)cc3)o2)c(C)n1Cc1cccs1	57*	-1	-118	-2	85*
O=C(Nc1ccc(Cc2ccncc2)cc1)c1cccc([N+](=O)[O-])c1	6	1	-1	9	-2
[O-][N+](=Cc1ccccc1)c1ccc(Cl)cc1	·	-2	10	20	·
O=C1C(=C2CCCCC2)SC(=S)N1Cc1ccco1	4	4	21	-4	25
Oc1ccc(C(c2nnnn2CCc2ccccc2)N2CCN(c3nc4ccccc4s3)CC2)cc1 (stereo not given)	-7	-7	-3	-5	1
COC(=O)c1oc2ccc(Cl)cc2c1-n1cccc1	2	2	3	37*	3
COc1ccc2c(c1)C1C=CCC1C(c1cc3c(cc1Br)OCO3)N2 (stereo not given)	70*	-22	-23	6	22
CN1CCN(C(c2ccccn2)c2cc(Cl)c3cccnc3c2O)CC1 (stereo not given)	28	-1	43*	11	-2
SMILES	eIF4H FP inh	MT1-MMP act inh	MLLE-PAM2 inh	SKN-1 inh	PABP FP inh
Cc1cc[n+](-c2nc3ccccc3nc2[N-]S(=O)(=O)c2ccccc2)cc1	51*	6	15	-2	+
CC(=O)Nc1ccc(S(=O)(=O)/N=C2/NC(=O)/C(=C\c3ccco3)S2)cc1	88*	-11	-1	10	74*
CC1CCCN(c2nc3ccccc3nc2C(C#N)S(=O)(=O)c2cccs2)C1 (stereo not given)	35	-33	51*	-18	59
CCN1CCN(C(=O)N(c2ccccc2)c2ccccc2)CC1	12	-6	0	-1	6
CCn1c(C)[n+](CCOC(C)=O)c2cc(Cl)c(Cl)cc21	0	-2	-128	-9	62*
COc1cccc(Oc2ccc(N)cn2)c1	?	3	-14	-20	?
CCOC(=O)C1=C(C)NC(C)=C(C(=O)OCC)C1c1cccs1	-1	1	9	7	-6

Screening data: PubChem BioAssay, Sanford-Burnham Center for Chemical Genomics
